Measured values: ChEMBL document CHEMBL3352269, “Discovery of 2-Pyridylpyrimidines as the First Orally Bioavailable GPR39 Agonists” (ACS Med Chem Lett, 2014)
Each block holds one molecule with its values, some of them ahead of it.

Experiments:
[1] = Hepatic clearance in rat liver microsomes; assay type: ADME
How it was run: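 Predicted hepatic clearance calculated from intrinsic clearance in rat liver microsomes.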

[2] = biological target: T1, G-protein coupled receptor 39 (Homo sapiens, UniProt O43194); experiment: Agonist activity at human GPR39 expressed in HEK293 cells by IP1 assay; assay type: functional, cell-based
T1 sequence (O43194 whole entry): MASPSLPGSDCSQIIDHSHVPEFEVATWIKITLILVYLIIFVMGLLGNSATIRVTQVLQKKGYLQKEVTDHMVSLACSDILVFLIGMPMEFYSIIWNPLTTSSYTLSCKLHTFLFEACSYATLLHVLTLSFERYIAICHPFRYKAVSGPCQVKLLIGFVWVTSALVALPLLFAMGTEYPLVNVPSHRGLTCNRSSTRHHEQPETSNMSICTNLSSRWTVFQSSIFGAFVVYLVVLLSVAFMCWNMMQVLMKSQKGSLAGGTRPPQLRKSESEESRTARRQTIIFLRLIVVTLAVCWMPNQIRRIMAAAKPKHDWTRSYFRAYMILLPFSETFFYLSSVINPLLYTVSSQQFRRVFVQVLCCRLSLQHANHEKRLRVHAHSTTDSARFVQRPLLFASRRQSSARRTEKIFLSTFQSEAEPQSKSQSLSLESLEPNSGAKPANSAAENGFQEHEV
How it was run: (§1)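 Gαq signalling read as inositol-1-phosphate (IP1) accumulation in HEK293 cells overexpressing human, mouse or rat GPR39. EC50 taken from an 11-point dose–response curve run in triplicate. Replicates range from 1 to 4, with standard deviation where available.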

[3] = biological target: T2, G-protein coupled receptor 39 (Mus musculus, UniProt Q5U431); experiment: Agonist activity at mouse GPR39 expressed in HEK293 cells by IP1 assay; assay type: functional, cell-based; how it was run: as §1
T2 sequence (Q5U431 whole entry): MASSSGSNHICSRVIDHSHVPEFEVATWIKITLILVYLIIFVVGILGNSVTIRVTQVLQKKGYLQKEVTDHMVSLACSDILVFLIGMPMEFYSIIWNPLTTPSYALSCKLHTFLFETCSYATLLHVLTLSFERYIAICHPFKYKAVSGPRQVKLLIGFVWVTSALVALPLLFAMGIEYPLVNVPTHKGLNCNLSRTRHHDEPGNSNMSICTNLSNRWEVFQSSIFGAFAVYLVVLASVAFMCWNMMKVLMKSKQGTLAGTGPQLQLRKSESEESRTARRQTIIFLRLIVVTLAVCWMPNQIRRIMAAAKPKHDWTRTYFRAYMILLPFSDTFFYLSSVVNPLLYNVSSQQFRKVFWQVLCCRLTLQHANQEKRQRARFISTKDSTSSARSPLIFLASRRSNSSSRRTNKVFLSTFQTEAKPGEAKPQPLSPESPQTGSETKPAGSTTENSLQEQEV

[4] = Clearance in Sprague-Dawley rat at 1 mg/kg, iv administered as single dose; assay type: ADME, organism-based; parameters: dose 1 mg/kg, route intravenous; conditions: in vivo
How it was run: (§2)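 Sprague–Dawley rats received a single iv dose of 1 mg/kg, with clearance measured, or an oral dose of 3 mg/kg, with bioavailability (F) measured.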

[5] = Oral bioavailability in Sprague-Dawley rat at 3 mg/kg; assay type: ADME, organism-based; conditions: in vivo; how it was run: as §2
Protein Gpr39 [6] = biological target: T3, Protein Gpr39 (Rattus norvegicus, UniProt A6QR73); experiment: Agonist activity at rat GPR39 expressed in HEK293 cells by IP1 assay; assay type: functional, cell-based; how it was run: as §1
T3 sequence (A6QR73 whole entry): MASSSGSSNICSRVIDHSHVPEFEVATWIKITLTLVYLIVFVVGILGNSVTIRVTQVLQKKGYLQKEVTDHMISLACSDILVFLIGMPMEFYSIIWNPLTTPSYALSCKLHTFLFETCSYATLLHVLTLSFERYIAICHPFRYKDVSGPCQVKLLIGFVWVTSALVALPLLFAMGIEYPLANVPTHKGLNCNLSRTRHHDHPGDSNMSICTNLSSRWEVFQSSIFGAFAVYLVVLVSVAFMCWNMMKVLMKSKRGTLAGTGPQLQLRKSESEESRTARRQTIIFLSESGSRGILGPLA

[7] = biological target: T1, G-protein coupled receptor 39; experiment: Agonist activity at human GPR39 expressed in HEK293 cells by cAMP assay; assay type: functional, cell-based
How it was run: (§3)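 cAMP accumulation (Gαs signalling) in HEK293 cells overexpressing human GPR39. Dose–response curve run in triplicate, 1–16 replicates. EC50 derived from the curve. Percent efficacy is expressed relative to the cAMP response to 25 μM forskolin.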

[8] = biological target: T4, G-protein coupled receptor 39 (Homo sapiens) (UniProt O43194); experiment: Agonist activity at human GPR39 expressed in HEK293 cells by cAMP assay relative to forskolin; assay type: functional, cell-based; how it was run: as §3
T4 sequence (whole entry): T1 sequence (O43194 whole entry)

[9] = Induction of GLP1 secretion in mouse STC1 cells incubated for 2 hrs by fluorescent bead based ELISA method; assay type: functional, cell-based; conditions: STC-1, 2 h
How it was run: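 Mouse enteroendocrine STC-1 cells, which express endogenous GPR39, were assayed for GLP-1 secretion over a dose–response run in triplicate. Maximal activity is expressed as fold increase in GLP-1 over the DMSO control.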

[10] = Protection against cytokine-induced cell death in rat INS-1E cells assessed as caspase 3/7 activity; assay type: functional, cell-based
How it was run: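 Rat insulinoma INS-1E cells (beta-cell phenotype) were treated with cytokines to induce cell death. Caspase 3/7 activity was the read-out. Dose–response run in triplicate.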

[11] = Aqueous solubility at pH 6.8; assay type: physicochemical
[12] = biological target: T1, G-protein coupled receptor 39; experiment: Agonist activity at human GPR39 by IP1 assay; assay type: functional; how it was run: as §1
Protein Gpr39 [13] = biological target: T3, Protein Gpr39; experiment: Agonist activity at rat GPR39 by IP1 assay; assay type: functional; how it was run: as §1
[14] = biological target: T2, G-protein coupled receptor 39; experiment: Agonist activity at mouse GPR39 by IP1 assay; assay type: functional; how it was run: as §1
[15] = Protein binding in rat plasma; assay type: ADME, cell-free; conditions: read-out: PPB (converted)
[16] = Protein binding in mouse plasma; assay type: ADME, cell-free; conditions: read-out: PPB (converted)
[17] = biological target: Growth hormone secretagogue receptor type 1 (Homo sapiens, UniProt Q92847); experiment: Binding affinity to human ghrelin receptor
Chain of Growth hormone secretagogue receptor type 1 (Q92847 whole entry): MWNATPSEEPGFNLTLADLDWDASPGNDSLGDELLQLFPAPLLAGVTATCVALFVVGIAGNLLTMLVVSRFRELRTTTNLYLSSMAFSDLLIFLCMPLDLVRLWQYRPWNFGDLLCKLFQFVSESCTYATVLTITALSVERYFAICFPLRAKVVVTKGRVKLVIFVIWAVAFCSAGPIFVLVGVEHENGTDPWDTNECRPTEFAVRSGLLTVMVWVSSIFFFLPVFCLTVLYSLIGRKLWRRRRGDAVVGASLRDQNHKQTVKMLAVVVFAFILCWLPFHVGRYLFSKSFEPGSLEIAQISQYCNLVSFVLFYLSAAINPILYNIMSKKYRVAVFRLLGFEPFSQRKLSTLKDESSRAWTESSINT

[18] = biological target: Neurotensin receptor type 1 (Homo sapiens, UniProt P30989); experiment: Binding affinity to human neurotensin 1 receptor
Chain of Neurotensin receptor type 1 (P30989 whole entry): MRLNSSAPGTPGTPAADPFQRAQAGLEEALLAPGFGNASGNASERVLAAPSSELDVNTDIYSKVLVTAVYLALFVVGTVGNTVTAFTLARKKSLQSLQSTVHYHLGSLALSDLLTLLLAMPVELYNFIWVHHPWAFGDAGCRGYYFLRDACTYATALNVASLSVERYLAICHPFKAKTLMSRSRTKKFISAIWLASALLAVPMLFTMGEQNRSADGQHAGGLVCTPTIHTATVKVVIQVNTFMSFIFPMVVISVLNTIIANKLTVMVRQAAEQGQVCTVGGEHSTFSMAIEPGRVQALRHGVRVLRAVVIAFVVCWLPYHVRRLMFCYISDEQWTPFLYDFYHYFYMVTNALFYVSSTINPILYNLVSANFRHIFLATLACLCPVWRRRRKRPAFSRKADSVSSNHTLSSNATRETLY

[19] = Cmax in C57BL/6 mouse at 10 mg/kg, po administered as single dose after 1 to 1.5 hrs by LC/MS/MS method; assay type: ADME, organism-based; parameters: dose 10 mg/kg, route oral; conditions: in vivo
[20] = Cmax in C57BL/6 mouse at 30 mg/kg, po administered as single dose after 1 to 1.5 hrs by LC/MS/MS method; assay type: ADME, organism-based; parameters: dose 30 mg/kg, route oral; conditions: in vivo
[21] = Cmax in C57BL/6 mouse at 100 mg/kg, po administered as single dose after 1 to 1.5 hrs by LC/MS/MS method; assay type: ADME, organism-based; parameters: dose 100 mg/kg, route oral; conditions: in vivo
[22] = Half life in C57BL/6 mouse at 10 mg/kg, po administered as single dose by LC/MS/MS method; assay type: ADME, organism-based; parameters: dose 10 mg/kg, route oral; conditions: in vivo
How it was run: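 Male C57BL/6 mice, separate study with a single 10 mg/kg dose. Half-life calculated from the plasma concentration profile.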

Mus musculus = experiment: Increase in GLP1 level in C57BL/6 mouse at 30 mg/kg, po concurrently dosed with 3 mg/kg, po DPP4 inhibitor PKF275-055 followed by glucose challenge after 1 hr post drug dose; assay type: functional
How it was run: (§4)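 Male C57BL/6 mice were dosed orally with compound together with a DPP-IV inhibitor. After 1 h they were challenged with oral glucose at 3 g/kg. Active GLP-1 and plasma exposure were measured 30 min later. One-way ANOVA with Dunnett's post-test against the vehicle group.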

[23] = Plasma concentration in C57BL/6 mouse at 30 mg/kg, po concurrently dosed with 3 mg/kg, po DPP4 inhibitor PKF275-055 followed by glucose challenge after 1 hr post drug dose; assay type: ADME, organism-based; how it was run: as §4
[24] = Clearance in Sprague-Dawley rat at 2 mg/kg, iv administered as single dose; assay type: ADME, organism-based; parameters: dose 2 mg/kg, route intravenous; conditions: in vivo
How it was run: (§5)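 Sprague–Dawley rats received a single iv dose of 2 mg/kg or an oral dose of 5 mg/kg. Vehicle was 10% NMP, 30% PEG200 and 5% Solutol in water. Clearance was taken from the iv arm and bioavailability from the oral arm.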

[25] = Oral bioavailability in Sprague-Dawley rat at 5 mg/kg; assay type: ADME, organism-based; conditions: in vivo; how it was run: as §5

Compound: O=S(=O)(NC[C@H]1CC[C@H](CNc2nc(NC3CC3)cc(-c3ccccn3)n2)CC1)c1cccc(F)c1
- CLhep predicted [1]: 51.2 mL/min/kg
- solubility [11]: < 5 µM
- EC50 [12]: 0.202 µM
- EC50 (Protein Gpr39 [13]): 0.012 µM
- EC50 [14]: 0.004 µM

Compound: CNc1nc(NCc2ccc(NS(C)(=O)=O)cc2Cl)cc(-c2ccccn2)n1
- CLhep predicted [1]: 41.3 mL/min/kg
- EC50 [12]: 0.0008 µM
- EC50 (Protein Gpr39 [13]): 0.0004 µM
- EC50 [2]: 0.0008 µM
- EC50 (Protein Gpr39 [6]): 0.0004 µM
- EC50 [7]: 0.06 µM
- Efficacy [8]: 64%
- EC50 [9]: 0.06 µM
- EC50 [10]: 0.02 µM
- fraction unbound [15]: 0.007
- fraction unbound [16]: 0.009
- IC50 [17]: > 30 µM
- IC50 [18]: > 30 µM
- Cmax [19]: 1.4 µM
- Cmax [20]: 6.1 µM
- Cmax [21]: 25.3 µM
- half-life [22]: 7 h
- fold change (FC) (Mus musculus): 6
- concentration at 1 h [23]: 1.6 µM

Compound: c1ccc(-c2cc(NCC3CC3)ncn2)nc1
- EC50 [2]: 22 µM
- EC50 [3]: 10 µM

Compound: FC(F)(F)Oc1ccc(CNc2nc(NCC3CC3)cc(-c3ccccn3)n2)cc1
- EC50 [2]: 0.6 µM
- EC50 [3]: 0.022 µM

Compound: O=S(=O)(NC[C@H]1CC[C@H](CNc2cc(-c3ccccn3)nc(NC3CC3)n2)CC1)c1cccc(F)c1
- EC50 [12]: 0.011 µM
- EC50 (Protein Gpr39 [13]): 0.001 µM
- EC50 [14]: 0.003 µM
- clearance [24]: 42 mL/min/kg
- bioavailability [25]: 25%

Compound: CN(C)c1nc(NCC2CC2)cc(-c2ccccn2)n1
- EC50 [2]: > 25 µM
- EC50 [3]: 6.72 µM

Continued by falling EC50 [2], values first:

- EC50 [2]: 0.164 µM
- EC50 [3]: 0.115 µM
Compound: CNc1nc(NCC2CC2)cc(-c2ccccn2)n1

- CLhep predicted [1]: > 52.3 mL/min/kg
- EC50 [2]: 0.081 µM
- EC50 [3]: 0.017 µM
Compound: Cc1nc(NCc2ccc(Cl)cc2)cc(-c2ccccn2)n1

- CLhep predicted [1]: > 52.3 mL/min/kg
- EC50 [2]: 0.06 µM
- EC50 [3]: 0.001 µM
Compound: FC(F)(F)CNc1nc(NCc2ccc(Cl)cc2)cc(-c2ccccn2)n1

- CLhep predicted [1]: 34.1 mL/min/kg
- EC50 [2]: 0.036 µM
- EC50 [3]: 0.185 µM
- clearance [4]: 18 mL/min/kg
- bioavailability [5]: 45%
Compound: CNc1nc(NCc2ccc(S(C)(=O)=O)cc2)cc(-c2ccccn2)n1

- CLhep predicted [1]: > 52.3 mL/min/kg
- EC50 [2]: 0.013 µM
- EC50 [3]: 0.007 µM
Compound: CNc1nc(NCc2ccc(OC(F)(F)F)cc2)cc(-c2ccccn2)n1

- EC50 [2]: 0.011 µM
- EC50 [3]: 0.01 µM
Compound: CNc1nc(NCC2CCCCC2)cc(-c2ccccn2)n1

- CLhep predicted [1]: 35.9 mL/min/kg
- EC50 [2]: 0.005 µM
- EC50 [3]: 0.002 µM
- EC50 (Protein Gpr39 [6]): 0.002 µM
- EC50 [7]: 0.55 µM
- Efficacy [8]: 48%
- EC50 [9]: 4.4 µM
Compound: CNc1nc(NCc2ccc(NC(C)=O)cc2)cc(-c2ccccn2)n1
- EC50 [10]: 1.2 µM
